Measured values of several laboratories.
Target: SRSF protein kinase 3 (SRPK3, Homo sapiens, UniProt Q9UPE1)

NS(=O)(=O)c1cc(NC(=O)Cc2ccccc2)ccc1Oc1cccc(Cl)c1 — remaining binding (cell-free assay, competition with immobilised ligand; 1 µM): 100%
C[C@@H](c1ccc(-n2cnc3c(N)ncnc32)cc1)N1CCc2nn(C)c(Cc3ccccc3)c2C1=O — remaining binding (binding, competition with immobilised ligand; 0.1 µM): 76%
N[C@H]1CCN(c2nccc(-c3cnn4ncccc34)n2)C1 — remaining binding (binding; 1 µM): 66%
O=C(c1ccc(Nc2nccc(-c3cc4ccccc4s3)n2)cc1)N1CCC(N2CCCC2)CC1 — remaining binding (binding, competition with immobilised ligand; 1 µM): 100%
CN(CCCC(F)(F)F)c1nccc(-c2cnn3ncccc23)n1 — remaining binding (binding; 1 µM): 100%
CC(C)(C)c1ccc(-c2nc(CBr)nn2-c2cccc(O)c2)cc1 — remaining binding (cell-free assay, competition with immobilised ligand; 10 µM): 100%
O=C(c1ccc(Nc2ncc(Cl)c(-c3ccc(Cl)s3)n2)cc1)N1CCC(N2CCCC2)CC1 — remaining binding (binding, competition with immobilised ligand; 1 µM): 100%
O=C(Nc1cccnn1)N1CC(C/C=C/c2cncc(Oc3ccc(C(F)(F)F)cn3)n2)C1 — remaining binding (cell-free assay, competition with immobilised ligand; 1 µM): 100%
C[C@@H]1CN(c2ccc3ncc(-c4ccc5[nH]nc(C6CC6)c5c4)n3n2)C[C@H](C)O1 — remaining binding (binding, competition with immobilised ligand; 0.5 µM): 85%
CCC(=N\O)/C(C)=C/c1ccc(F)cc1 — remaining binding (cell-free assay, competition with immobilised ligand; 1 µM): 91%
CCN1CCN(Cc2ccc(C(=O)Nc3ccc(C)c(Oc4ccc5c(c4)CC(=O)N5)c3)cc2C(F)(F)F)CC1 — remaining binding (binding, competition with immobilised ligand; 1 µM): 99%
CN(C)c1nccc(-c2cnn3ncccc23)n1 — remaining binding (binding; 1 µM): 92%
C=CC(=O)N1CCC(C(=O)NCC(=O)N2CCN(c3nc(-c4cnc(N)nc4C(F)F)nc(N4CCOCC4)n3)CC2)CC1 — remaining binding (binding, competition with immobilised ligand; 1 µM): 99%
FC(F)(F)Oc1cccc(-c2cnc3ccc(-c4ccncc4)nn23)c1 — remaining binding (binding, competition with immobilised ligand; 5 µM): 41%
CO[C@H]1CC[C@H](CNc2ccc(S(=O)(=O)NC(=O)c3ccc(N4CCN(CC5=C(c6ccc(Cl)cc6)CC(C)(C)CC5)CC4)cc3Oc3cnc4[nH]ccc4c3)cc2[N+](=O)[O-])CC1 — remaining binding (cell-free assay, competition with immobilised ligand; 1 µM): 100%
Cc1cnn2ncc(-c3ccnc(N(C)C)n3)c2c1 — remaining binding (binding; 1 µM): 56%
C[C@H](NC(=O)c1cnc2n1[C@](C)(Cc1ccc(C#N)cc1)C(=O)N2c1cc(Cl)c(F)c(Cl)c1)C(=O)NC1(c2ccccn2)CC1 — remaining binding (cell-free assay, competition with immobilised ligand; 1 µM): 100%
C[C@@H]1CCN(c2nccc(-c3cnn4ncccc34)n2)C1 — remaining binding (binding; 1 µM): 55%
CNC(=O)[C@@H]1CC[C@@H](n2c(-c3ccc4cnccc4c3)nc3ccc(C(=O)NCc4cccc(C(N)=O)c4)cc32)C1 — remaining binding (binding, competition with immobilised ligand; 1 µM): 92%
F[C@@H]1CCN(c2nccc(-c3cnn4ncccc34)n2)C1 — remaining binding (binding; 1 µM): 100%
CCS(=O)(=O)c1cc2cc(C[C@@](O)(CC(C)(C)c3ccc(F)cc3C(N)=O)C(F)(F)F)[nH]c2cn1 — remaining binding (cell-free assay, competition with immobilised ligand; 1 µM): 100%
CC1CCCN1c1nccc(-c2cnn3ncccc23)n1 (stereo not drawn) — remaining binding (binding; 1 µM): 86%
O=C(NCC1CCOCC1)c1n[nH]cc1NC(=O)c1c(F)cccc1F — remaining binding (binding, competition with immobilised ligand; 1 µM): 83%
Cc1c(C(=O)O)cc(-c2ccc(C3CCNCC3)cc2)c2ccc(-c3ccc(C(F)(F)F)cc3)cc12 — remaining binding (binding, competition with immobilised ligand; 1 µM): 100%
